Compound activity from PubChem BioAssay.
In the library only some 2.2% were active in any assay of this set; here they are far more common.
ARFGAP1 inhibitor – inhibitors of rat ARFGAP1 GAP activity, primary screen, biochemical, fluorescence polarization, GDP tracer; 360,000 compounds, 0.26% hits; AID 651572, 2012; Arfgap1-stimulated ARF1 GTP hydrolysis, GDP FP detection; inhibition, % at 16.5 µM;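 active means inhibition above a per-plate limit, mean inhibition of low control wells plus 3 SD, cut at about 25% in these data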
Target sequence (Q62848 1-136 limits assumed): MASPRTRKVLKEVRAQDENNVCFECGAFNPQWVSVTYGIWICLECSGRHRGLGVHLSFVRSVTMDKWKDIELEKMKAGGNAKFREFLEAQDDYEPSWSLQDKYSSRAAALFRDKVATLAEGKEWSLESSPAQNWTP
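Material – truncated rat Arfgap1 GAP domain · Buffer or medium – HEPES-based buffer, pH 7.5 · Reagent – human ARF1(Δ1-17)-GTP substrate · Dosing – 16.5 µM single point, 1.26% DMSO · Schedule – GTP hydrolysis reaction 2 h at 25 °C · Technique – GDP detection by fluorescence polarization · Benchmarks – No-Arfgap1 wells (100%) versus DMSO full-reaction wells (0%) · Repeats – single replicate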
ASAP1 GAP inh – inhibitors of human ASAP1 ArfGAP activity, primary screen, biochemical, fluorescence polarization; Arf-GAP with SH3 domain, ANK repeat and PH domain-containing protein 1 (Homo sapiens), …; ASAP1-stimulated ARF1 GTP hydrolysis, GDP FP detection; inhibition, % at 16.5 µM; 360,000 compounds, 0.19% hits; AID 624377, 2012; in the data active means inhibition above about 25%
Target sequence (Q9ULH1 325-724 limits assumed): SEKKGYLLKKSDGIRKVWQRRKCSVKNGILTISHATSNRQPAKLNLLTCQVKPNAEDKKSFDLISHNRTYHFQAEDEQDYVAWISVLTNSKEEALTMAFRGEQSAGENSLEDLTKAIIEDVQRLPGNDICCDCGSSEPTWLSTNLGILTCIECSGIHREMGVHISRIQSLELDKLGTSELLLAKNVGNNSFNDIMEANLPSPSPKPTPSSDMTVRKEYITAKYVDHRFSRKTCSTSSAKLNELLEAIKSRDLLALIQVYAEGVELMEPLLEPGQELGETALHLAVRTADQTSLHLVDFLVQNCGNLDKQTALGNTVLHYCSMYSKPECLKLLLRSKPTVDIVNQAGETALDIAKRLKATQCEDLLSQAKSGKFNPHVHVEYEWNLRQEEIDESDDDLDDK
NadD block – inhibitors of S. aureus NadD, primary screen, biochemical, colorimetric, uHTS | purified NadD enzyme, colorimetric absorbance read-out | inhibition, % at 20 µM | 360,000 compounds, 0.78% hits | AID 602399, 2012; in the data active means inhibition above about 26%
rCAG RNA binder – binders of r(CAG) RNA repeats, primary screen, biochemical, fluorescence | r(CAG) RNA repeat, TO-PRO-1 dye displacement fluorescence | inhibition, % at 3 µM | 370,000 compounds, 1.3% hits | AID 651821, 2012;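 active means inhibition above the plate cutoff, the mean of all test compounds on that plate plus 3 SD, cut at about 35% in these data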;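 further: higher means more dye released from RNA so lower well fluorescence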
ASAP1 inh confirm – ASAP1 GAP activity inhibitors, confirmation, biochemical, fluorescence polarization, human, triplicate. shares compounds with ASAP1 GAP inh. ASAP1-stimulated Arf1 GTPase, GDP fluorescence polarization. 620 compounds, 37% hits. inhibition, % at 16.5 µM;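 active means mean inhibition over triplicates exceeds the hit threshold derived for the earlier primary screening run, cut at about 25% in these data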
ARFGAP1 inh conf – ARFGAP1 inhibitor hit confirmation, biochemical, fluorescence polarization, triplicate | shares compounds with ARFGAP1 inhibitor | AID 651608, 2012 | 890 compounds, 30% hits | ARFGAP1-stimulated ARF1 GTP hydrolysis, GDP tracer FP | inhibition, % at 16.5 µM;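 active means average inhibition over triplicates above the hit cutoff set in the earlier primary screen, cut at about 25% in these data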
rCAG binder conf – small molecules binding CAG repeat RNA – biochemical, fluorescence, confirmation. shares compounds with rCAG RNA binder. inhibition, % at 3 µM. r(CAG) RNA repeat, TO-PRO-1 dye displacement fluorescence. 4,300 compounds, 70% hits;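 active means inhibition above a per-plate cutoff, the mean inhibition of sample wells plus 3 SD, cut at about 35% in these data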;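 further: loss of TO-PRO-1 fluorescence as compound displaces dye from 1x1 AA loop RNA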
DNA CAG counter – displacement of TO-PRO-1 from CAG DNA duplex, counter-screen for rCAG RNA repeat binder project, biochemical, fluorescence, TO-PRO-1 dye, d(CAG) DNA oligo; shares compounds with rCAG RNA binder; d(CAG) DNA oligo TO-PRO-1 dye displacement; inhibition, % at 3 µM; 4,300 compounds, 94% hits;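 active means inhibition above its plate's cutoff, the mean test-well inhibition plus 3 SD, cut at about 4.8% in these data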;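 further: hits displace the dye from DNA and so lower well fluorescence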
Of the large screens only hits and unclear results are named; the others gave an inactive call (follow-up assays come after a bar, where shown); ! = a repeat was not active.

O=C(NCCSc1ccc(Br)cc1)c1ccc2nc[nH]c2c1	none
COc1ccc(CCn2c(=N)c(S(=O)(=O)c3ccccc3)cc3c(=O)n4ccccc4nc32)cc1	none
COc1ccc(NC(=O)Nc2nnc(-c3ccco3)s2)cc1	ARFGAP1 inhibitor 35 | ARFGAP1 inh conf inactive
COc1ccc(C(C(=O)NC2CCCC2)N(C(=O)c2snc(-c3ccc(F)cc3)c2N)c2ccccc2)cc1 (centres undefined)	none
CCn1c(=O)n(CC(=O)N2CCN(C(C)=O)CC2)c(=O)c2ccccc21	none (no result: ARFGAP1 inhibitor, ASAP1 GAP inh, NadD block)
O=C(Nc1cccc(-c2csc(Nc3cccc(C(F)(F)F)c3)n2)c1)c1ccccc1	ARFGAP1 inhibitor 25 | ARFGAP1 inh conf inactive
CC(c1ccccc1)n1cc(C(=O)N2CCCN(Cc3ccccc3)CC2)nn1 (centres undefined)	none (no result: ARFGAP1 inhibitor, ASAP1 GAP inh, NadD block)
N#Cc1ccsc1NC(=O)COC(=O)c1ccc2ccccc2c1	ARFGAP1 inhibitor 26.7 | ARFGAP1 inh conf inactive
C[C@@H]1CNC(=O)c2c(C(=O)N[C@@H](Cc3c[nH]c4ccccc34)C(=O)OC(C)(C)C)ncn21	none
COc1ccc2cc(C(=O)Nc3ccc(S(N)(=O)=O)cc3)sc(=O)c2c1OC	ARFGAP1 inhibitor 25 | ARFGAP1 inh conf inactive
COc1cccc(C=NNC(=S)NC2CC3CCC2C3)c1O (centres undefined)	none (no result: NadD block)
CC(C(=O)Nc1nc(-c2ccc(F)c(F)c2)cs1)N1C(=O)C2CC=CCC2C1=O (centres undefined)	ARFGAP1 inhibitor 27 | ARFGAP1 inh conf inactive
COc1ccc(-c2cc3cc(OC)c(OC)cc3cn2)cc1	ARFGAP1 inhibitor 29 | ARFGAP1 inh conf 31
COC(=O)C1CN(Cc2ccccc2)CCS(=O)(=O)N1Cc1cn(Cc2ccc(C)cc2)nn1 (centres undefined)	none (no result: ARFGAP1 inhibitor, ASAP1 GAP inh, NadD block)
COc1ccc(NC(=O)CSc2nnc(-c3ccncc3)n2CC2CCCO2)c(OC)c1 (centres undefined)	ARFGAP1 inhibitor 25.7 | ARFGAP1 inh conf inactive
CC(C)N(C(=O)NC(=O)Nc1ccc(S(=O)(=O)N2CCCC2)cc1)S(C)(=O)=O	ARFGAP1 inhibitor 36 | ARFGAP1 inh conf inactive
Cc1nnc(SCC(=O)Nc2nsc(-c3ccccc3)n2)s1	none
O=C(/C=C/c1ccccc1)Nc1nc(-c2ccncc2)cs1	ARFGAP1 inhibitor 35 | ARFGAP1 inh conf 62
COc1ccc(/C=N/NC(=O)c2cc3cc(OC)c(OC)cc3[nH]2)cc1	ARFGAP1 inhibitor 38.9 | ARFGAP1 inh conf 51.5
O=C(CCNC(=O)c1ccc(Cl)cc1)Nc1ccc(S(=O)(=O)N2CCOCC2)cc1	none
Cn1c(SCC(=O)Nc2ccccc2-c2ccccc2)nnc1-c1ccccc1	none (no result: ARFGAP1 inhibitor, ASAP1 GAP inh, NadD block)
Cc1cc(C)c(S(=O)(=O)N(CC(=O)NCc2cccnc2)C2CCCCC2)c(C)c1	ARFGAP1 inhibitor 30 | ARFGAP1 inh conf inactive
COc1ccccc1-n1c(SCC(=O)NC2CCS(=O)(=O)C2)nc2cc([N+](=O)[O-])ccc21 (centres undefined)	none
COc1ccc(NC(=O)C2CCCN(S(=O)(=O)c3ccc4c(c3)CC(C)N4C(C)=O)C2)cc1 (centres undefined)	ARFGAP1 inhibitor 26.1 | ARFGAP1 inh conf inactive
Cc1nc2sc(C(=O)NCc3nccs3)c(N)c2c(C)c1Cl	none (no result: ARFGAP1 inhibitor, ASAP1 GAP inh, NadD block)
O=c1c2ccccc2nc(/C=C/c2cccnc2)n1CCc1ccccc1	none
Cc1c(Br)cccc1NC(=O)C1(C)CCN1C(C)C (centres undefined)	none
C=CC[C@@H](CC(=O)N[C@@H](CO)Cc1ccccc1)C(=O)N[C@H](COC(=O)[C@@H](CC=C)Cc1ccc(F)cc1)Cc1c[nH]c2ccccc12	ASAP1 GAP inh 32 | ASAP1 inh confirm inactive
Cc1ccccc1NC(=O)OC1CCC12CCC(c1ccccc1)CC2 (centres undefined)	none (no result: ARFGAP1 inhibitor, ASAP1 GAP inh, NadD block)
c1ccc2c(c1)OCc1nccn1-2	none (no result: NadD block)
CCN1CCN(C(=O)Cn2ncc3c([nH]c4ccc(C)cc43)c2=O)CC1	ARFGAP1 inhibitor 25 | ARFGAP1 inh conf 29
Cn1ccc2c(-c3cncc4ccccc34)cc3c(c21)C1CCC3C1 (centres undefined)	ARFGAP1 inhibitor 32 | ARFGAP1 inh conf inactive
CCOC(=O)c1oc2ccccc2c1NC(=O)c1ccc(Cl)s1	ARFGAP1 inhibitor 32.2 | ARFGAP1 inh conf inactive
Fc1ccc(-c2ccc3c(n2)CCCN3Cc2ccccc2C(F)(F)F)cc1	none (no result: NadD block)
CNC(=S)N(CCc1c(C)[nH]c2ccc(C)cc12)Cc1cccs1	ASAP1 GAP inh 26 | ASAP1 inh confirm inactive
COc1cc(/C=C/C(=O)Nc2cc(C(F)(F)F)ccc2Cl)cc(OC)c1OC	ASAP1 GAP inh 25 | ASAP1 inh confirm inactive
CCOC(=O)c1cccc(NC(=O)CN(C)S(=O)(=O)c2ccc(Cl)s2)c1	none (no result: ARFGAP1 inhibitor, ASAP1 GAP inh, NadD block)
COc1ccc(OC)c(NC(=O)C2(C)CCN2Cc2ccccc2Cl)c1 (centres undefined)	ARFGAP1 inhibitor 25 | ARFGAP1 inh conf inactive
Cc1ccc(-c2cc(-c3ccccc3[N+](=O)[O-])[nH]n2)c(O)c1	ARFGAP1 inhibitor 41 | ARFGAP1 inh conf inactive
CC(C)Cn1c(N)c(S(=O)(=O)c2cccs2)c2nc3ccccc3nc21	ARFGAP1 inhibitor 27 | ARFGAP1 inh conf inactive
CCOc1ccc(-n2c(C)cc(C(=O)NS(=O)(=O)c3ccc(C)cc3)c2C)cc1	none
CC1CCC2(CCC(=O)N2CCCOC(=O)c2ccccc2)CC1 (centres undefined)	none (no result: ARFGAP1 inhibitor, ASAP1 GAP inh, NadD block)
O=C(NNC(=O)c1cccc(S(=O)(=O)N2CCN(c3ccccc3)CC2)c1)c1ccc(Cl)cc1	ARFGAP1 inhibitor 25 | ARFGAP1 inh conf inactive
